Test results published in ChEMBL document CHEMBL1671627, “Increasing trends in antimicrobial resistance among clinically important anaerobes and Bacteroides fragilis isolates causing nosocomial infections: emerging resistance to carbapenems” (2008).
Values after ≈ are worked out from the molar mass of the structure shown.

What was measured:
Format in all cases: functional
Fusobacterium varium [1] = test: Antibacterial activity against Fusobacterium varium assessed as susceptible isolates by CLSI agar dilution method in presence of clavulanate
In short: (§1)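 Agar dilution per CLSI guidelines on nonduplicate anaerobic bloodstream isolates collected at NTUH, January to December 2006. Isolates were spotted by Steers replicator onto supplemented Brucella blood agar and incubated anaerobically for 48 h at 35°C. MIC was the lowest drug concentration that inhibited growth. B. fragilis ATCC 25285, B. thetaiotaomicron ATCC 29741 and E. lentum ATCC 43055 were run as QC in each run.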

[2] = system: Bacteroides thetaiotaomicron; test: Antibacterial activity against beta-lactamase producing Bacteroides thetaiotaomicron assessed as susceptible isolates by CLSI agar dilution method in presence of clavulanate; in short: as §1
[3] = system: Bacteroides thetaiotaomicron; test: Antibacterial activity against beta-lactamase producing Bacteroides thetaiotaomicron by CLSI agar dilution method in presence of clavulanate; in short: as §1
Finegoldia magna [4] = test: Antibacterial activity against beta-lactamase producing Finegoldia magna assessed as resistant isolates by CLSI agar dilution method in presence of clavulanate
In short: (§2)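 207 nonduplicate anaerobic blood isolates from patients with bloodstream infections at NTUH, collected January–December 2006. MICs were determined by agar dilution following CLSI guidelines. Inocula were applied with a Steers replicator onto supplemented Brucella blood agar and incubated 48 h at 35°C in an anaerobic chamber. MIC was the lowest concentration inhibiting growth. B. fragilis ATCC 25285, B. thetaiotaomicron ATCC 29741 and E. lentum ATCC 43055 served as controls in each run.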

Veillonella parvula = test: Antibacterial activity against Veillonella parvula by CLSI agar dilution method in presence of clavulanate; in short: as §1
[5] = system: Bacteroides thetaiotaomicron; test: Antibacterial activity against beta-lactamase producing Bacteroides thetaiotaomicron assessed as resistant isolates by CLSI agar dilution method in presence of clavulanate; in short: as §2
Bacteroides fragilis [6] = test: Antibacterial activity against Bacteroides fragilis assessed as susceptible isolates by CLSI agar dilution method in presence of clavulanate; in short: as §1
Finegoldia magna [7] = test: Antibacterial activity against beta-lactamase producing Finegoldia magna by CLSI agar dilution method in presence of clavulanate
In short: (§3)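 CLSI agar dilution MICs for anaerobic blood isolates (nonduplicate) collected from bloodstream-infection patients at a Taiwanese tertiary hospital, January–December 2006. Isolates were spotted by Steers replicator onto supplemented Brucella blood agar and incubated anaerobically for 48 h at 35°C. MIC was the lowest drug concentration inhibiting growth. Each run included B. fragilis ATCC 25285, B. thetaiotaomicron ATCC 29741 and E. lentum ATCC 43055 as quality-control strains.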

Clostridium septicum [8] = test: Antibacterial activity against beta-lactamase producing Clostridium septicum assessed as susceptible isolates by CLSI agar dilution method in presence of clavulanate; in short: as §3
Fusobacterium varium [9] = test: Antibacterial activity against Fusobacterium varium assessed as resistant isolates by CLSI agar dilution method in presence of clavulanate; in short: as §2
Fusobacterium varium [10] = test: Antibacterial activity against Fusobacterium varium by CLSI agar dilution method in presence of clavulanate; in short: as §1
Bacteroides fragilis [11] = test: Antibacterial activity against Bacteroides fragilis by CLSI agar dilution method in presence of clavulanate; in short: as §1
[12] = system: Peptostreptococcus anaerobius; test: Antibacterial activity against beta-lactamase producing Peptostreptococcus anaerobius assessed as resistant isolates by CLSI agar dilution method in presence of clavulanate; in short: as §2
Prevotella intermedia [13] = test: Antibacterial activity against Prevotella intermedia assessed as susceptible isolates by CLSI agar dilution method in presence of Tazobactam; in short: as §1
Fusobacterium varium [14] = test: Antibacterial activity against Fusobacterium varium by CLSI agar dilution method in presence of Tazobactam; in short: as §1
Clostridium septicum [15] = test: Antibacterial activity against beta-lactamase producing Clostridium septicum assessed as susceptible isolates by CLSI agar dilution method in presence of Tazobactam; in short: as §3
Bacteroides uniformis [16] = test: Antibacterial activity against beta-lactamase producing Bacteroides uniformis by CLSI agar dilution method
[17] = system: Clostridium paraputrificum; test: Antibacterial activity against beta-lactamase producing Clostridium paraputrificum assessed as resistant isolates by CLSI agar dilution method in presence of Tazobactam; in short: as §2
Prevotella bivia = test: Antibacterial activity against Prevotella bivia assessed as resistant isolates by CLSI agar dilution method in presence of Tazobactam; in short: as §2
[18] = system: Peptostreptococcus anaerobius; test: Antibacterial activity against beta-lactamase producing Peptostreptococcus anaerobius assessed as resistant isolates by CLSI agar dilution method in presence of Tazobactam; in short: as §2
Prevotella buccae [19] = test: Antibacterial activity against Prevotella buccae by CLSI agar dilution method in presence of Tazobactam; details: Segatella buccae; in short: as §1
Clostridium tertium = test: Antibacterial activity against beta-lactamase producing Clostridium tertium by CLSI agar dilution method in presence of Tazobactam; in short: as §3
[20] = system: Peptostreptococcus anaerobius; test: Antibacterial activity against beta-lactamase producing Peptostreptococcus anaerobius assessed as susceptible isolates by CLSI agar dilution method
[21] = system: Prevotella melaninogenica; test: Antibacterial activity against Prevotella melaninogenica by CLSI agar dilution method
Clostridium perfringens = test: microbe, parasite or virus in culture
Phocaeicola vulgatus = test: Antibacterial activity against beta-lactamase producing Bacteroides vulgatus assessed as susceptible isolates by CLSI agar dilution method
[22] = system: Prevotella melaninogenica; test: Antibacterial activity against Prevotella melaninogenica assessed as susceptible isolates by CLSI agar dilution method in presence of Tazobactam; in short: as §1
Fusobacterium varium [23] = test: Antibacterial activity against Fusobacterium varium assessed as resistant isolates by CLSI agar dilution method
[24] = system: Clostridium paraputrificum; test: Antibacterial activity against beta-lactamase producing Clostridium paraputrificum assessed as resistant isolates by CLSI agar dilution method
Prevotella intermedia [25] = test: Antibacterial activity against Prevotella intermedia by CLSI agar dilution method in presence of Tazobactam; in short: as §1
Prevotella buccae [26] = test: Antibacterial activity against Prevotella buccae by CLSI agar dilution method; details: Segatella buccae
[27] = system: Peptoniphilus asaccharolyticus; test: Antibacterial activity against beta-lactamase producing Peptoniphilus asaccharolyticus assessed as resistant isolates by CLSI agar dilution method in presence of Tazobactam; in short: as §2
[28] = system: Fusobacterium necrophorum; test: Antibacterial activity against Fusobacterium necrophorum assessed as resistant isolates by CLSI agar dilution method in presence of Tazobactam; in short: as §2
[29] = system: Prevotella melaninogenica; test: Antibacterial activity against Prevotella melaninogenica by CLSI agar dilution method in presence of Tazobactam; in short: as §1
Bacteroides uniformis [30] = test: Antibacterial activity against beta-lactamase producing Bacteroides uniformis assessed as susceptible isolates by CLSI agar dilution method in presence of Tazobactam; in short: as §1
[31] = system: Fusobacterium necrophorum; test: Antibacterial activity against Fusobacterium necrophorum assessed as susceptible isolates by CLSI agar dilution method in presence of Tazobactam; in short: as §1
Finegoldia magna [32] = test: Antibacterial activity against beta-lactamase producing Finegoldia magna assessed as susceptible isolates by CLSI agar dilution method

With CC1(C)S[C@@H]2[C@H](NC(=O)[C@H](N)c3ccc(O)cc3)C(=O)N2[C@H]1C(=O)O [AMOXICILLIN] the Activity (Fusobacterium varium [1]) was 89%, the Activity [2] was 63% and the MIC [3] was 4 µg/mL. The MIC50 [3] was 4 µg/mL, the MIC90 [3] was 32 µg/mL and the Activity (Finegoldia magna [4]) was 3%. The MIC (Veillonella parvula) was 0.12 µg/mL, the Activity [5] was 33% and the Activity (Bacteroides fragilis [6]) was 63%. It also gave an MIC50 (Finegoldia magna [7]) of 0.25 µg/mL, an MIC90 (Finegoldia magna [7]) of 2 µg/mL and an Activity (Clostridium septicum [8]) of 96%. For the same molecule, the Activity (Fusobacterium varium [9]) was 7%, the MIC50 (Fusobacterium varium [10]) was 2 µg/mL and the MIC90 (Fusobacterium varium [10]) was 4 µg/mL. It also gave an MIC50 (Bacteroides fragilis [11]) of 4 µg/mL, an MIC90 (Bacteroides fragilis [11]) of 32 µg/mL and an Activity [12] of 3%.
Molecule CCN1CCN(C(=O)N[C@@H](C(=O)N[C@@H]2C(=O)N3[C@@H]2SC(C)(C)[C@@H]3C(=O)O)c2ccccc2)C(=O)C1=O [PIPERACILLIN] has an Activity (Prevotella intermedia [13]) of 100%, an MIC50 (Fusobacterium varium [14]) of 0.5 µg/mL and an MIC90 (Fusobacterium varium [14]) of 2 µg/mL. The Activity (Clostridium septicum [15]) was 100%, the MIC50 (Bacteroides uniformis [16]) was over 128 µg/mL and the MIC90 (Bacteroides uniformis [16]) was over 128 µg/mL. It also gave an Activity [17] of 0%, an Activity (Prevotella bivia) of 0% and an Activity [18] of 0%. The MIC (Prevotella buccae [19]) was 0.03 µg/mL, the MIC50 (Prevotella buccae [19]) was 0.03 µg/mL and the MIC90 (Prevotella buccae [19]) was 1 µg/mL. The MIC50 (Clostridium tertium) was 0.5 µg/mL, the MIC90 (Clostridium tertium) was 2 µg/mL and the Activity [20] was 97%. It also gave an MIC50 [21] of 16 µg/mL (≈ 30.9 µM), an MIC90 [21] of 128 µg/mL (≈ 247 µM) and an MIC50 (Clostridium perfringens) of 0.25 µg/mL (≈ 0.483 µM). The MIC90 (Clostridium perfringens) was 2 µg/mL (≈ 3.86 µM), the Activity (Phocaeicola vulgatus) was 35% and the Activity [22] was 100%. The Activity (Fusobacterium varium [23]) was 10%, the Activity [24] was 0% and the MIC (Prevotella intermedia [25]) was 0.03 µg/mL. For the same molecule, the MIC50 (Prevotella intermedia [25]) was 0.03 µg/mL, the MIC90 (Prevotella intermedia [25]) was 1 µg/mL and the MIC50 (Prevotella buccae [26]) was 16 µg/mL (≈ 30.9 µM). For the same molecule, the MIC90 (Prevotella buccae [26]) was 128 µg/mL (≈ 247 µM), the Activity [27] was 0% and the Activity [28] was 0%. It also gave an MIC [29] of 0.03 µg/mL, an MIC50 [29] of 0.03 µg/mL and an MIC90 [29] of 1 µg/mL. The Activity (Bacteroides uniformis [30]) was 96%, the Activity [31] was 100% and the Activity (Finegoldia magna [32]) was 97%.
